The term inhibition denotes the share of the control response that was lost under treatment. One may read the IC50 as the concentration at which inhibition is half-maximal. In general, Ki refers to the equilibrium dissociation constant of an inhibitor or competing ligand from its target. For orientation: Papp A→B means how fast a substance crosses the layer from the apical side. As a reminder, the clearance is the volume of plasma or blood freed of the substance per unit of time. Low readings indicate a low capacity for elimination, high ones a high capacity for elimination. Usually half-life stands for the time in which the quantity being followed falls by half. A lower half-life goes with fast loss. The term Cmax denotes the highest concentration seen after dosing. What is called Vd is a proportionality between amount in the body and measured concentration, not a real space. Lower therefore signals little distribution into tissue.

One data set has as its target CYP3A4 (Homo sapiens, UniProt P08684). The data set can be described thus: Inhibition of CYP3A4 in human liver microsomes using midazolam as substrate at 10 uM preincubated for 10 mins followed by incubation with NADPH for 10 mins by LC- MS/MS analysis. It is filed as ADME. The settings on record: probe midazolam, time 20 min. In short, it runs like this:
(§1)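 Human liver microsomes 0.25 mg/mL with probe substrate (CYP1A2 10 µM phenacetin; CYP2D6 5 µM dextromethorphan; CYP3A4 2 µM midazolam), test compound 10 µM; 10 min preincubation at 37 °C, NADPH added (final 10 mM), 10 min at 37 °C; stopped with cold acetonitrile containing internal standards; LC-MS/MS.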
(In general: Liver microsomes are a subcellular fraction often used to study metabolism.)

Another data set addresses PI3K p110 beta/p85 alpha (Homo sapiens, UniProt P42338). The data set can be described thus: Inhibition of N-terminal His6-tagged human recombinant full length PI3Kbeta co-expressed with human recombinant full length P85alpha in baculovirus infected Sf21 cells using PIP2 peptide as substrate incubated for 1 hr in presence ATP by ADP-Glo Kinase Assay. A digest of the protocol: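 ADP-Glo reagent 1 for 40 min, then reagent 2 with 60 min equilibration before reading. IC50 taken from inhibition curves; average of at least two runs.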
Background: ADP-Glo first removes unused ATP, then detects ADP through luciferase.

Data set [1] addresses Serine/threonine-protein kinase mTOR (Homo sapiens, UniProt P42345). The data set can be described thus: Inhibition of N-terminal FLAG-tagged human recombinant mTOR (1362 to end residues) using ULight-4E-BP1 (Thr37/46) peptide as substrate incubated for 1 hr in presence of ATP by Lance Ultra assay. A digest of the protocol: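 ULight-4E-BP1 (Thr37/46) peptide with 13 µM ATP; 1 h at room temperature. Stopped with EDTA quench buffer plus Eu-anti-phospho-4E-BP1, 15 min shake and 60 min equilibration, TR-FRET read. IC50 from inhibition curves; average of at least two runs.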

Data set [2] in a line: Clearance in rat liver microsomes at 1 uM measured after 60 mins by LC-MS/MS analysis. The format is ADME, Microsome. The settings on record: read-out: CLH. A digest of the protocol:
(§2)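 Compound 1 µM with human or rat microsomes 0.5 mg/mL, preincubated 10 min at 37 °C in 100 mM potassium phosphate pH 7.4, 10 mM MgCl2; started with NADPH, sampled 0–60 min, quenched with cold acetonitrile, LC–MS/MS. A parallel no-NADPH control was run.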

Data set [3] concerns the target Phosphatidylinositol 4,5-bisphosphate 3-kinase catalytic subunit alpha isoform (Homo sapiens) (UniProt P42336). The data set can be described thus: Inhibition of PI3Kalpha in human T47D cells assessed as inhibition of insulin-stimulated Akt phosphorylation at Ser473 residue at 0.1 uM preincubated for 2 hrs followed by incubation with insulin for 2 hrs by western blot analysis relative to control. It is filed as cell-based. The note with it: time 4.0 hrs. A digest of the protocol: (§3)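 T47D cells given compound at 37 °C for 2 h, then stimulated with 1 µg/mL insulin for 2 h; lysed in RIPA with protease/phosphatase inhibitors and 1 mM PMSF; BCA-normalised SDS-PAGE, PVDF blot probed overnight at 4 °C for total Akt and pAkt Ser473, infrared secondary detection.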

Data set [4] has as its target PI3-kinase p110-delta/p85-alpha (Homo sapiens, UniProt O00329). The data set can be described thus: Inhibition of N-terminal His6-tagged human recombinant full length PI3Kdelta co-expressed with human recombinant full length P85alpha in baculovirus infected Sf21 cells using PIP2 peptide as substrate incubated for 2 hrs in presence ATP by ADP-Glo Kinase Assay. In short, it runs like this: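 ADP-Glo reagent 1 for 40 min, then reagent 2 with 60 min equilibration. IC50 from inhibition curves; average of at least two runs.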

A short description of data set [5]: Metabolic stability in human liver microsomes assessed as parent compound remaining at 1 uM preincubated for 10 mins followed by incubation in phosphate buffer at pH 7.4 for 60 mins by LC-MS/MS analysis. The settings on record: time 70 min, read-out: Stabilty. It is filed as ADME, Microsome. In short, it runs like this:
as §2

Data set [6] addresses Phosphatidylinositol 4,5-bisphosphate 3-kinase catalytic subunit alpha isoform (Homo sapiens) (UniProt P42336). The data set can be described thus: Inhibition of PI3Kalpha in human T47D cells assessed as inhibition of insulin-stimulated Akt phosphorylation at Ser473 residue at 0.3 uM preincubated for 2 hrs followed by incubation with insulin for 2 hrs by western blot analysis relative to control. It is filed as cell-based. The note with it: time 4.0 hrs. In short, it runs like this: as §3
(In general: A western blot detects proteins with antibodies after separation by electrophoresis.)

The nature of data set [7]: Apparent permeability across apical to basolateral side in human Caco2 cells at 2 uM incubated for 2 hrs by LC-MS/MS analysis. It is filed as ADME, cell-based. The settings on record: Caco-2. A digest of the protocol: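 Caco-2 monolayers grown 21–28 days; compound 2 µM both directions in duplicate, DMSO <1%; 2 h at 37 °C, 5% CO2 without shaking. Donor and receiver levels by LC/MS/MS; integrity by lucifer yellow. Papp = (dCr/dt)×Vr/(A×C0); efflux ratio = Papp(B-A)/Papp(A-B).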

Data set [8] in a line: Clearance in Sprague-Dawley rat at 5 mg/kg, iv measured after 24 hrs by LC-MS/MS analysis. It is filed as ADME, organism-based. The settings on record: in vivo. In short, it runs like this: (§4)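 Male SD rats (n=6), single 5 mg/kg intravenous dose; heparinised blood at 0.083–24 h, centrifuged at 4 °C; plasma quantified by LC–MS/MS; noncompartmental parameters.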
Data set [9] in a line: Half life in human liver microsomes at 1 uM by LC-MS/MS analysis. It is filed as ADME, Microsome. A digest of the protocol: as §2
Data set [10] can be described thus: Cmax in Sprague-Dawley rat at 5 mg/kg, iv measured after 24 hrs by LC-MS/MS analysis. The format is ADME, organism-based. On the set-up: route intravenous, dose 5 mg/kg, time 24 hrs. The note with it: in vivo. A digest of the protocol:
as §4

Data set [11] in a line: Volume of distribution in Sprague-Dawley rat at 5 mg/kg, iv measured after 24 hrs by LC-MS/MS analysis. The note with it: in vivo. The format is ADME, organism-based. In short, it runs like this: as §4
The nature of data set [12]: Half life in Sprague-Dawley rat at 5 mg/kg, iv measured after 24 hrs by LC-MS/MS analysis. The settings on record: in vivo. It is filed as ADME, organism-based. A digest of the protocol: as §4
Another data set concerns the target T1, CYP1A2 (Homo sapiens, UniProt P05177).
T1 sequence (P05177 whole entry): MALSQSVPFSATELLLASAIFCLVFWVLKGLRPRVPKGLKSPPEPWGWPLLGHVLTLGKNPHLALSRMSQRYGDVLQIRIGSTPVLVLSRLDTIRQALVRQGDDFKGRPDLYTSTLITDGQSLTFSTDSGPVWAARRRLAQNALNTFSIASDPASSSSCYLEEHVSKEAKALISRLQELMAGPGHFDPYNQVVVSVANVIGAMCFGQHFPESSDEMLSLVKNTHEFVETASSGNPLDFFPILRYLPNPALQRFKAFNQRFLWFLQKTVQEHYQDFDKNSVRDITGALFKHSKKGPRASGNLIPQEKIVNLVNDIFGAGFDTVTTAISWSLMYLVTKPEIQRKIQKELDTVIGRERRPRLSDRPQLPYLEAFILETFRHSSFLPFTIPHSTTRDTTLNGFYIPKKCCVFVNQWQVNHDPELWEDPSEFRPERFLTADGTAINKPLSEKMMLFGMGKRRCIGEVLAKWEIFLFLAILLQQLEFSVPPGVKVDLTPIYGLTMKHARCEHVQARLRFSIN
The data set can be described thus: Inhibition of CYP1A2 in human liver microsomes using phenacetin as substrate at 10 uM preincubated for 10 mins followed by incubation with NADPH for 10 mins by LC- MS/MS analysis. The format is ADME. The note with it: probe phenacetin, time 20 min. A digest of the protocol:
as §1

Another data set has as its target CYP2D6 (Homo sapiens, UniProt P10635). The data set can be described thus: Inhibition of CYP2D6 in human liver microsomes using dextromethorphan as substrate at 10 uM preincubated for 10 mins followed by incubation with NADPH for 10 mins by LC- MS/MS analysis. The format is ADME. The note with it: probe dextromethorphan, time 20 min. In short, it runs like this: as §1

Data set [13] can be described thus: Metabolic stability in rat liver microsomes assessed as parent compound remaining at 1 uM preincubated for 10 mins followed by incubation in phosphate buffer at pH 7.4 for 60 mins by LC-MS/MS analysis. The settings on record: time 70 min, read-out: Stabilty. The format is ADME, Microsome. A digest of the protocol: as §2

Chain of Phosphatidylinositol 4,5-bisphosphate 3-kinase catalytic subunit alpha isoform (Homo sapiens) (P42336 whole entry, canonical isoform): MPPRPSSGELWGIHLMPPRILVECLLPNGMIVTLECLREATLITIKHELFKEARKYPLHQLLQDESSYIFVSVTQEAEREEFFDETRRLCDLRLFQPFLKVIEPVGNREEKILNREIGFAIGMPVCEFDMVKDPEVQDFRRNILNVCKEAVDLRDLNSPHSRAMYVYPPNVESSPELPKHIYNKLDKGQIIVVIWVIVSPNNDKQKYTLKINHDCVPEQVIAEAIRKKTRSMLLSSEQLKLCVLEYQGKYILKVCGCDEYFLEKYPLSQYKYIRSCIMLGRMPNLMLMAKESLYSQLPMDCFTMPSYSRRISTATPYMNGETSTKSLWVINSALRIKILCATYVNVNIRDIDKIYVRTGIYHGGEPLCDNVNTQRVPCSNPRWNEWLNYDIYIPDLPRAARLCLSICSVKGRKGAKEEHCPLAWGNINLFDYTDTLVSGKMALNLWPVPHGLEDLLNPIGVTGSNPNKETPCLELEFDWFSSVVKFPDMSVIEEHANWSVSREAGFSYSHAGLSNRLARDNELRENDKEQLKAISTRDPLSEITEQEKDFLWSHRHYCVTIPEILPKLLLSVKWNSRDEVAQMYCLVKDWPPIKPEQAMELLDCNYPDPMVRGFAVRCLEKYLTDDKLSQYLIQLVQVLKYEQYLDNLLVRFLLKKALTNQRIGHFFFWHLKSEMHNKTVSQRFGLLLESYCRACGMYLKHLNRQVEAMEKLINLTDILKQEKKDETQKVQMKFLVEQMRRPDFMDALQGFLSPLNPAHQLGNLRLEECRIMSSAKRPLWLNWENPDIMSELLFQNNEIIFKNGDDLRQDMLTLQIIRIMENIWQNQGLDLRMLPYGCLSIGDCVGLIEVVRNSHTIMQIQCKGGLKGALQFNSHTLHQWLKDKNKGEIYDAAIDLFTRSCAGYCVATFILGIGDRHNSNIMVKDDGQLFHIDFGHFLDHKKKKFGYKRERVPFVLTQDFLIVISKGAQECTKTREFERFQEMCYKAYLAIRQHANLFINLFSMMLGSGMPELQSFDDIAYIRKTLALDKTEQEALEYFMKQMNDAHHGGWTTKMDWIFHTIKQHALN
Chain of PI3-kinase p110-delta/p85-alpha (P27986 whole entry): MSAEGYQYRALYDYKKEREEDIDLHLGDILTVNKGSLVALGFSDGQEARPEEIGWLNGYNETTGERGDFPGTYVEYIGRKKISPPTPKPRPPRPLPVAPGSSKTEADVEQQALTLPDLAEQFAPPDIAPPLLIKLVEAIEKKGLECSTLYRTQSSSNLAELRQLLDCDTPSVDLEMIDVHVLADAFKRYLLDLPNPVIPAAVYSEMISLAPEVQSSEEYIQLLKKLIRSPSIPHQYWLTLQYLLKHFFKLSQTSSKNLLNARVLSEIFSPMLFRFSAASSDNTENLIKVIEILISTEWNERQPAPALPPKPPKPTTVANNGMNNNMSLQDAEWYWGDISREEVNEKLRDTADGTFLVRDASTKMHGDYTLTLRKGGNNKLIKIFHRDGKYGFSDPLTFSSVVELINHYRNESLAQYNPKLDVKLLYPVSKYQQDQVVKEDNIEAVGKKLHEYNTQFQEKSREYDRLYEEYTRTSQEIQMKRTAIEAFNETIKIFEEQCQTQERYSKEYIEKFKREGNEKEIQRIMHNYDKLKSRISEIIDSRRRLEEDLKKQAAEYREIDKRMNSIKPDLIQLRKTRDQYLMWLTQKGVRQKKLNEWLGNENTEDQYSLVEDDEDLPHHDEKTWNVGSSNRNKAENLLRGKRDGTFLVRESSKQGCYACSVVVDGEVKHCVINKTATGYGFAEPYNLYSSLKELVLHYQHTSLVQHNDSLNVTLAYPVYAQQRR
Chain of PI3-kinase p110-delta/p85-alpha (O00329 whole entry): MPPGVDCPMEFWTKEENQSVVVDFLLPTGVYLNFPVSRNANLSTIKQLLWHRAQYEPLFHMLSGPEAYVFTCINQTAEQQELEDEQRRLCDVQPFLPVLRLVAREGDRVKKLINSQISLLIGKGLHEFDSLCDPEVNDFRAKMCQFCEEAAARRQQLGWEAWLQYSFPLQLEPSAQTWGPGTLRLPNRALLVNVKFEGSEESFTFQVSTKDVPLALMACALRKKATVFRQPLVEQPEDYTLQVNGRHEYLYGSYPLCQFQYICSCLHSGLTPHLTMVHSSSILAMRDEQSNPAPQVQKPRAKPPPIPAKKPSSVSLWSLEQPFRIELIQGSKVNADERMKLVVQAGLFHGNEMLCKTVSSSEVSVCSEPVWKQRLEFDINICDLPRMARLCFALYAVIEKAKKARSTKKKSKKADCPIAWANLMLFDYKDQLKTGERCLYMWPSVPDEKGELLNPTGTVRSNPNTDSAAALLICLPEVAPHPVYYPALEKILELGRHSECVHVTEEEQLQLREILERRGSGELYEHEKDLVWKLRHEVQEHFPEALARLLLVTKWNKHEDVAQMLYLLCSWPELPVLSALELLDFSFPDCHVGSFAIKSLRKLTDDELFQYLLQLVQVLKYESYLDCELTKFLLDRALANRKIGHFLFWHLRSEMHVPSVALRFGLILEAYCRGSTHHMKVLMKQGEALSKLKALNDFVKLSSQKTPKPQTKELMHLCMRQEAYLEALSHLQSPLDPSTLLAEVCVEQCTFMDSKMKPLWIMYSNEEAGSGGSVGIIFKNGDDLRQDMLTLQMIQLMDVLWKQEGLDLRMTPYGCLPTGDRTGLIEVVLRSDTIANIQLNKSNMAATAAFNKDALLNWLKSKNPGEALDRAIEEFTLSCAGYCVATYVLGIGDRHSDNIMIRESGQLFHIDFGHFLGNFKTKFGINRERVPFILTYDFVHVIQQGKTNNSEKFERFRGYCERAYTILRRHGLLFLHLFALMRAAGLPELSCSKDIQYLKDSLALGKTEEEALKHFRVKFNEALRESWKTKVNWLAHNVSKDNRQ
Chain of PI3K p110 beta/p85 alpha (P27986 whole entry): as the sequence (P27986 whole entry) above
Chain of PI3K p110 beta/p85 alpha (P42338 whole entry): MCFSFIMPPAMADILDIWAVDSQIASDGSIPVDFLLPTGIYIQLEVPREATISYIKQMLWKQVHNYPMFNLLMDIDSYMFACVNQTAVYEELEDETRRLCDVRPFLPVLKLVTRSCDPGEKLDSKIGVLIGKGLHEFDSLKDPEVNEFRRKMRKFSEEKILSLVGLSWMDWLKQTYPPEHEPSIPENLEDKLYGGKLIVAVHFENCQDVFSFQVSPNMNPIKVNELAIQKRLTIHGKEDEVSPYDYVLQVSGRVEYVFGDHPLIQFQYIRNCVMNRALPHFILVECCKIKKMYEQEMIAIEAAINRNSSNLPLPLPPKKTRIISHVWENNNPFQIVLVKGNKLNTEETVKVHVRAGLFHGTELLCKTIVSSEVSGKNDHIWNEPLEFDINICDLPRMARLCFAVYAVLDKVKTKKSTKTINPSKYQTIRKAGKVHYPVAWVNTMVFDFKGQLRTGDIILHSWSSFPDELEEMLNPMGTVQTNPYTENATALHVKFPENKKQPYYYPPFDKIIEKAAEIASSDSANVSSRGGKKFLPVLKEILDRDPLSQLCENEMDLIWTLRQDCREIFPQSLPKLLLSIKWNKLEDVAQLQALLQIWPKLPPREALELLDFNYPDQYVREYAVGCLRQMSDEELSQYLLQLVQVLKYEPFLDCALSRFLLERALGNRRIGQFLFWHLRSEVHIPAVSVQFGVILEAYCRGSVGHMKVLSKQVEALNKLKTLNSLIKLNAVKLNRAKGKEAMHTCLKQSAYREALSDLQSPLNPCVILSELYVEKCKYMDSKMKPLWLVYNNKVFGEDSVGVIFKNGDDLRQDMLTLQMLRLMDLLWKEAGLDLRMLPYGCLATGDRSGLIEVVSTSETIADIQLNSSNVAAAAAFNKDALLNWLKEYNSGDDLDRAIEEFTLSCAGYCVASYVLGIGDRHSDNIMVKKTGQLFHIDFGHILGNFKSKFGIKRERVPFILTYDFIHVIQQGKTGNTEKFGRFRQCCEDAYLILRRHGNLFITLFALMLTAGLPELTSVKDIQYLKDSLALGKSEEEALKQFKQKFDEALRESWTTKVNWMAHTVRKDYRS
Chain of CYP2D6 (P10635 whole entry): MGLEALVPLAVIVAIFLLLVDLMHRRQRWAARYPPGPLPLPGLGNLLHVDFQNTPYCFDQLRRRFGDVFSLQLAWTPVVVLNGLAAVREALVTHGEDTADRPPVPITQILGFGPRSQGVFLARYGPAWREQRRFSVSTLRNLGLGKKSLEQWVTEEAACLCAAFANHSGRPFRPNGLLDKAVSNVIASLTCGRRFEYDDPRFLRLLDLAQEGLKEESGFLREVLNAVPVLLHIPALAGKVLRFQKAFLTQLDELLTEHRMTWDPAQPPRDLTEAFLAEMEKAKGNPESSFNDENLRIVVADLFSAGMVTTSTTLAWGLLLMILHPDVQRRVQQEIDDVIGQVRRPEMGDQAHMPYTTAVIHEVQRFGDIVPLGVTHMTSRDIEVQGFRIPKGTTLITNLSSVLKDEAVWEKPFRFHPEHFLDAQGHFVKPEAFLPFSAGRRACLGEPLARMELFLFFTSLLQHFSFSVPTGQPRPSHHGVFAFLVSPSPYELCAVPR
Chain of CYP3A4 (P08684 whole entry): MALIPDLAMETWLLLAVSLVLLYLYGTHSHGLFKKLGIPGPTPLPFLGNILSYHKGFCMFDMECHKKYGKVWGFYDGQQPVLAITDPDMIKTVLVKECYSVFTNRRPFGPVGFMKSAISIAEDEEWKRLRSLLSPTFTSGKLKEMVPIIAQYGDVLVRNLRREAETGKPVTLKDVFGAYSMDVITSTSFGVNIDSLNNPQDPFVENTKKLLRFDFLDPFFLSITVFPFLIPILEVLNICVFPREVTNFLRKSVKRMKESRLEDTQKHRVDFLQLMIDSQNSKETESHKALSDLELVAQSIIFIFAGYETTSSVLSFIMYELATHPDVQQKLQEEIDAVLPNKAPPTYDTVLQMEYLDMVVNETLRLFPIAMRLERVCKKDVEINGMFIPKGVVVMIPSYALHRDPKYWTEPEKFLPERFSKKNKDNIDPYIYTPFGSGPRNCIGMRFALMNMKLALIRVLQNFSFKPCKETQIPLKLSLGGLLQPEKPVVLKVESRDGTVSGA

For `N#Cc1c(N2CCOCC2)sc(-c2nc[nH]n2)c1-c1ccc(NC(=O)Nc2ccccc2Cl)cc1`, the inhibition at 10 min, 10 µM on CYP3A4 worked out at 1.5%; against CYP1A2 it was 27.8%; against CYP2D6 it was 28%. The IC50 on PI3K p110 beta/p85 alpha stood at 108 nM; in [1], 1800 nM; in [4] it was 275 nM. In addition, the results for the inhibition constant (Ki) (at PI3K p110 beta/p85 alpha; in data set [4]) were 89 nM and 245 nM, respectively. In addition, the microsomal CLint at 1 µM in [2] stood at 32.8 µL/min/mg. For the same compound, the inhibition came to 58% in [3] and 59% in data set [6]. Moreover, the remaining at 1 h, 1 µM in [5] stood at 47.8%; in [13] it was 42.6%. Moreover, in [7], the Papp A→B at 2 h, 2 µM was 7.8 ×10⁻⁶ cm/s. This compound also gave a clearance in [8] of 52.4 mL/min/kg. In data set [9], this compound registered a half-life at 1 µM of 0.972 h. In data set [10], this compound had a Cmax of 2570 ng/mL. In addition, the Vd in data set [11] was determined as 8.6 L/kg. In addition, in [12], the half-life was 1.98 h.

The values are drawn from ChEMBL document CHEMBL4765307, “Design, synthesis and biological activity of novel 2,3,4,5-tetra-substituted thiophene derivatives as PI3Kα inhibitors with potent antitumor activity” (Eur J Med Chem, 2020).
